Activity calls are given as the source filed them. The rule behind the calls is not given here.
Key:
[1] = system: A549; assay: Cytotoxicity against human A549 cells after 48 hrs by MTT assay; assay type: functional, cell-based; conditions: A549, 48 h
[2] = system: DU-145; assay: Cytotoxicity against human DU145 cells after 48 hrs by MTT assay; assay type: functional, cell-based; conditions: DU-145, 48 h
[3] = Cytotoxicity against human RWPE1 cells after 48 hrs by MTT assay; assay type: cell-based; conditions: RWPE-1, 48 h
[4] = system: LNCaP; assay: Cytotoxicity against human LNCAP cells after 48 hrs by MTT assay; assay type: functional, cell-based
[5] = Cytotoxicity against human HGC cells after 48 hrs by MTT assay; assay type: functional, cell-based
[6] = system: MDA-MB-231; assay: Cytotoxicity against human MDA-MB-231 cells after 48 hrs by MTT assay; assay type: functional, cell-based; conditions: MDA-MB-231, 48 h
[7] = Therapeutic index, ratio of IC50 for human RWPE1 cells to IC50 for human DU145 cells; assay type: cell-based; conditions: RWPE1 cells versus DU145 cells, read-out: Ratio IC50
Procedure, shortened: (§1)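 Selectivity expressed as the fold by which the IC50 in normal prostate epithelial RWPE-1 cells exceeds the IC50 in the prostate cancer line (DU-145 or LNCaP).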

[8] = Therapeutic index, ratio of IC50 for human RWPE1 cells to IC50 for human LNCAP cells; assay type: cell-based; conditions: RWPE1 cells versus LNCAP cells, read-out: Ratio IC50; procedure, shortened: as §1
[9] = system: DU-145; assay: Induction of apoptosis in human DU145 cells assessed as chromatin condensation at 125 to 500 nM after 48 hrs by phase-contrast microscopic analysis; assay type: functional, cell-based
Procedure, shortened: (§2)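 DU-145 cells treated with 125, 250 or 500 nM for 48 h. Morphology (chromatin condensation, nuclear fragmentation, membrane blebbing, apoptotic bodies) examined under phase-contrast light microscope and compared with untreated control.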

[10] = system: DU-145; assay: Induction of apoptosis in human DU145 cells assessed as nuclear fragmentation at 125 to 500 nM after 48 hrs by phase-contrast microscopic analysis; assay type: functional, cell-based; procedure, shortened: as §2
[11] = system: DU-145; assay: Induction of apoptosis in human DU145 cells assessed as cell membrane blebbing at 125 to 500 nM after 48 hrs by phase-contrast microscopic analysis; assay type: functional, cell-based; procedure, shortened: as §2
[12] = system: DU-145; assay: Induction of apoptosis in human DU145 cells assessed as formation of apoptotic bodies at 125 to 500 nM after 48 hrs by phase-contrast microscopic analysis; assay type: functional, cell-based; procedure, shortened: as §2
[13] = system: DU-145; assay: Induction of apoptosis in human DU145 cells assessed as late apoptotic cells at 500 nM after 48 hrs by phase-contrast microscopic analysis; assay type: functional, cell-based; procedure, shortened: as §2
[14] = system: DU-145; assay: Induction of apoptosis in human DU145 cells assessed as reduction of cell population at 500 nM after 48 hrs by phase-contrast microscopic analysis; assay type: functional, cell-based; procedure, shortened: as §2
[15] = system: DU-145; assay: Induction of apoptosis in human DU145 cells assessed as chromatin condensation at 125 nM after 48 hrs using acridine orange and ethidium bromide staining by fluorescence microscopic analysis; assay type: functional, cell-based
Procedure, shortened: (§3)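 DU-145 cells treated with 125, 250 or 500 nM for 48 h, then stained with acridine orange/ethidium bromide. Nuclear and chromatin morphology scored by fluorescence microscopy. Live cells appear green and late apoptotic nuclei red with EB. Untreated cells serve as control.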

[16] = system: DU-145; assay: Induction of apoptosis in human DU145 cells assessed as horseshoe-shaped cells at 125 nM after 48 hrs using acridine orange and ethidium bromide staining by fluorescence microscopic analysis; assay type: functional, cell-based; procedure, shortened: as §3
[17] = system: DU-145; assay: Induction of apoptosis in human DU145 cells assessed as cell membrane blebbing at 125 nM after 48 hrs using acridine orange and ethidium bromide staining by fluorescence microscopic analysis; assay type: functional, cell-based; procedure, shortened: as §3
[18] = system: DU-145; assay: Induction of apoptosis in human DU145 cells assessed as destructive fragmentation of nuclei at 250 nM after 48 hrs using acridine orange and ethidium bromide staining by fluorescence microscopic analysis; assay type: functional, cell-based; procedure, shortened: as §3
[19] = system: DU-145; assay: Induction of apoptosis in human DU145 cells assessed as irregular distribution of chromatin at 250 nM after 48 hrs using acridine orange and ethidium bromide staining by fluorescence microscopic analysis; assay type: functional, cell-based; procedure, shortened: as §3
[20] = system: DU-145; assay: Induction of apoptosis in human DU145 cells assessed as late apoptotic cells at 500 nM after 48 hrs using acridine orange and ethidium bromide staining by fluorescence microscopic analysis; assay type: functional, cell-based; procedure, shortened: as §3
[21] = system: DU-145; assay: Induction of apoptosis in human DU145 cells assessed as condensed chromatin at 500 nM after 48 hrs using acridine orange and ethidium bromide staining by fluorescence microscopic analysis; assay type: functional, cell-based; procedure, shortened: as §3
[22] = system: DU-145; assay: Cell cycle arrest in human DU145 cells assessed as accumulation at G0/G1 phase at 125 nM after 48 hrs by propidium iodide staining (reference value: 43.5%); assay type: functional
[23] = system: DU-145; assay: Cell cycle arrest in human DU145 cells assessed as accumulation at S phase at 125 nM after 48 hrs by propidium iodide staining (reference value: 9.1%); assay type: functional
[24] = system: DU-145; assay: Cell cycle arrest in human DU145 cells assessed as accumulation at G2/M phase at 125 nM after 48 hrs by propidium iodide staining (reference value: 22.5%); assay type: functional
[25] = system: DU-145; assay: Cell cycle arrest in human DU145 cells assessed as accumulation at G0/G1 phase at 250 nM after 48 hrs by propidium iodide staining (reference value: 43.5%); assay type: functional
[26] = system: DU-145; assay: Cell cycle arrest in human DU145 cells assessed as accumulation at S phase at 250 nM after 48 hrs by propidium iodide staining (reference value: 9.1%); assay type: functional
[27] = system: DU-145; assay: Cell cycle arrest in human DU145 cells assessed as accumulation at G2/M phase at 250 nM after 48 hrs by propidium iodide staining (reference value: 22.5%); assay type: functional
[28] = system: DU-145; assay: Cell cycle arrest in human DU145 cells assessed as accumulation at G0/G1 phase at 500 nM after 48 hrs by propidium iodide staining (reference value: 43.5%); assay type: functional
[29] = system: DU-145; assay: Cell cycle arrest in human DU145 cells assessed as accumulation at S phase at 500 nM after 48 hrs by propidium iodide staining (reference value: 9.1%); assay type: functional
[30] = system: DU-145; assay: Cell cycle arrest in human DU145 cells assessed as accumulation at G2/M phase at 500 nM after 48 hrs by propidium iodide staining (reference value: 22.5%); assay type: functional
[31] = system: DU-145; assay: Induction of apoptosis in human DU145 cells assessed as dead cells at 125 nM after 48 hrs using Annexin-V and propidium iodide staining (reference value: 3.28%); assay type: functional
[32] = system: DU-145; assay: Induction of apoptosis in human DU145 cells assessed as live cells at 125 nM after 48 hrs using Annexin-V and propidium iodide staining (reference value: 86%); assay type: functional
[33] = system: DU-145; assay: Induction of apoptosis in human DU145 cells assessed as late apoptotic cells at 125 nM after 48 hrs using Annexin-V and propidium iodide staining (reference value: 9.32%); assay type: functional
[34] = system: DU-145; assay: Induction of apoptosis in human DU145 cells assessed as early apoptotic cells at 125 nM after 48 hrs using Annexin-V and propidium iodide staining (reference value: 1.40%); assay type: functional
[35] = system: DU-145; assay: Induction of apoptosis in human DU145 cells assessed as dead cells at 250 nM after 48 hrs using Annexin-V and propidium iodide staining (reference value: 3.28%); assay type: functional
[36] = system: DU-145; assay: Induction of apoptosis in human DU145 cells assessed as live cells at 250 nM after 48 hrs using Annexin-V and propidium iodide staining (reference value: 86%); assay type: functional
[37] = system: DU-145; assay: Induction of apoptosis in human DU145 cells assessed as late apoptotic cells at 250 nM after 48 hrs using Annexin-V and propidium iodide staining (reference value: 9.32%); assay type: functional
[38] = system: DU-145; assay: Induction of apoptosis in human DU145 cells assessed as early apoptotic cells at 250 nM after 48 hrs using Annexin-V and propidium iodide staining (reference value: 1.40%); assay type: functional
[39] = system: DU-145; assay: Induction of apoptosis in human DU145 cells assessed as dead cells at 500 nM after 48 hrs using Annexin-V and propidium iodide staining (reference value: 3.28%); assay type: functional
[40] = system: DU-145; assay: Induction of apoptosis in human DU145 cells assessed as live cells at 500 nM after 48 hrs using Annexin-V and propidium iodide staining (reference value: 86%); assay type: functional
[41] = system: DU-145; assay: Induction of apoptosis in human DU145 cells assessed as late apoptotic cells at 500 nM after 48 hrs using Annexin-V and propidium iodide staining (reference value: 9.32%); assay type: functional
[42] = system: DU-145; assay: Induction of apoptosis in human DU145 cells assessed as early apoptotic cells at 500 nM after 48 hrs using Annexin-V and propidium iodide staining (reference value: 1.40%); assay type: functional
[43] = biological target: DNA topoisomerase 2-alpha (Homo sapiens) (UniProt P11388); assay: Inhibition of topoisomerase-2 (unknown origin) using kDNA assessed as increase of catenated kDNA level at 50 to 100 uM after 10 mins using ethidium bromide staining by agarose gel electrophoresis
Procedure, shortened: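 Topoisomerase II drug screening kit, with catenated DNA incubated with topoisomerase II (5 units) and test agent at 50 or 100 µM. Etoposide at 100 µM serves as standard. Products resolved on gel: catenated DNA is retained in the wells, and nicked/relaxed circular and linear forms are distinguished.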

DNA topoisomerase 2-alpha (Homo sapiens), sequence (P11388 whole entry): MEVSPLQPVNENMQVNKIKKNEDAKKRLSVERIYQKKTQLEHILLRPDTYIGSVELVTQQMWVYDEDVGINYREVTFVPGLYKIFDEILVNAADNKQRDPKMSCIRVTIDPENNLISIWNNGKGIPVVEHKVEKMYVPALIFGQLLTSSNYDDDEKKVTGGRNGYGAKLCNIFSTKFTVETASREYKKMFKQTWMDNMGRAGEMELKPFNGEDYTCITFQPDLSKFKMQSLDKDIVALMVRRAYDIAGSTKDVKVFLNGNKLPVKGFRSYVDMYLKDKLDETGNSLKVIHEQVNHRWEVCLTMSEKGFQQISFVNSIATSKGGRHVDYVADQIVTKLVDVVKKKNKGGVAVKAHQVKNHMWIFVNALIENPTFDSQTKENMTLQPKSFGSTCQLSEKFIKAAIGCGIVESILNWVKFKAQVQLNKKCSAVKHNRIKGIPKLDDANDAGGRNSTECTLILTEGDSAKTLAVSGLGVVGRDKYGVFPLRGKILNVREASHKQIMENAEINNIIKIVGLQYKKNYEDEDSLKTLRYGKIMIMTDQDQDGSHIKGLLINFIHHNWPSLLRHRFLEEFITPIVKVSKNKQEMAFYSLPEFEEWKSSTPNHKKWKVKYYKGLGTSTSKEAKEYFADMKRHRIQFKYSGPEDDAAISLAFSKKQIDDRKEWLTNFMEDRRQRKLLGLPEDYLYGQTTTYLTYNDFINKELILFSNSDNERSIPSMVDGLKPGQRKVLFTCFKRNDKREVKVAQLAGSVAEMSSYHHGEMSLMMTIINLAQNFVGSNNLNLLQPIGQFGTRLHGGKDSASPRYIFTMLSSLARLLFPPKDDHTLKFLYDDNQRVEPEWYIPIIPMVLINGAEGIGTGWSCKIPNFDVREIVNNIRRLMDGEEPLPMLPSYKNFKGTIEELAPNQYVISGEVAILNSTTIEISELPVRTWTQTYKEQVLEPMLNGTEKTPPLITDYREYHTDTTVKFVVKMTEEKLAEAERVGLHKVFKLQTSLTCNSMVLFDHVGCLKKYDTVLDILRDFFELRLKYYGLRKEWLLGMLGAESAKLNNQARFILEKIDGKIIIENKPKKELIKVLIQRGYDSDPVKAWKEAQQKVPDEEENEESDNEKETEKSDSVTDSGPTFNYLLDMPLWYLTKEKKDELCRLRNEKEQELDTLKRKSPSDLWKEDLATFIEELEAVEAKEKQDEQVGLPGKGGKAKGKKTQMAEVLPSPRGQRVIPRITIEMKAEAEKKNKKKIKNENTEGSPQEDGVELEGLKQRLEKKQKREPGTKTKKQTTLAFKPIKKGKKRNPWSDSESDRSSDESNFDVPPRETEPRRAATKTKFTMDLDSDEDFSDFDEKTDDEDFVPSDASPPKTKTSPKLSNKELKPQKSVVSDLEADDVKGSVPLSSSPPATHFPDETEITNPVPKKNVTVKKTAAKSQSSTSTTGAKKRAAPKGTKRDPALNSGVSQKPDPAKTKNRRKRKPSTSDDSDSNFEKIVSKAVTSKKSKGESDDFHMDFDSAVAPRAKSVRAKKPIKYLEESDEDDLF

COc1ccc(NC(=S)N[C@@H]2c3cc4c(cc3[C@@H](c3cc(OC)c(OC)c(OC)c3)[C@H]3C(=O)OC[C@@H]32)OCO4)cc1
IC50 [1]: 37.6 µM
IC50 [2]: 0.5 µM
IC50 [3]: 40.9 µM
IC50 [4]: 17.6 µM
IC50 [5]: 3.85 µM
IC50 [6]: 18 µM
selectivity ratio [7]: 81.7
selectivity ratio [8]: 2.3
Activity [9]: Active
Activity [10]: Active
Activity [11]: Active
Activity [12]: Active
Activity [13]: Active
Activity [14]: Active
Activity [15]: Active
Activity [16]: Active
Activity [17]: Active
Activity [18]: Active
Activity [19]: Active
Activity [20]: Active
Activity [21]: Active
Activity [22]: 33.5%
Activity [23]: 19.5%
Activity [24]: 27.9%
Activity [25]: 28.4%
Activity [26]: 30.8%
Activity [27]: 26.3%
Activity [28]: 27.8%
Activity [29]: 14.8%
Activity [30]: 41.7%
Activity [31]: 3.38%
Activity [32]: 74.57%
Activity [33]: 16.75%
Activity [34]: 5.31%
Activity [35]: 2.3%
Activity [36]: 59.8%
Activity [37]: 22.55%
Activity [38]: 15.35%
Activity [39]: 1.07%
Activity [40]: 27.87%
Activity [41]: 26.68%
Activity [42]: 44.38%
inhibition [43]: Active
